Test results published in ChEMBL document CHEMBL3525963, “Tissue distribution and elimination of [14C]apixaban in rats” (Drug Metab Dispos, 2011).

Tests used:
Design in all cases: dose 5 mg/kg, dosed compound name [14C]-apixaban, route oral
Settings in all cases: in vivo
Rattus norvegicus [1] = assay: Biodistribution in female Sprague-Dawley rat salivary gland at 5 mg/kg, po administered as single dose measured after 24 hrs; format: ADME, organism-based
In short: (§1)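 Quantitative whole-body autoradiography was run after a single 5 mg/kg (100 μCi/kg) oral gavage to fasted female or pregnant SD rats, one rat per time point. Carcasses were frozen in hexane/dry ice, and 40 µm sagittal sections were dried at −20°C for at least 48 h. Sections were exposed to a phosphor plate alongside [14C]glucose standards (0.001–6.5 µCi/g). Results are µg eq/g, with LLOQ 0.037 µg eq/g.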

Rattus norvegicus [2] = assay: Biodistribution in male Sprague-Dawley rat brown fat at 5 mg/kg, po administered as single dose measured after 4 hrs; format: ADME, organism-based, Brown adipose tissue
In short: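 Fasted male rats, 225-252 g, received [14C]apixaban by single oral gavage at 100 μCi/kg in 0.5% Tween 80/Labrafil. One rat was killed per time point and the carcass frozen. Tissue radioactivity was quantified by QWBA (40 µm sagittal sections, phosphor plate, [14C]glucose calibration) as µg eq apixaban/g, with LLOQ 0.037 μg eq/g.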

Rattus norvegicus [3] = assay: Biodistribution in female Sprague-Dawley rat bone marrow at 5 mg/kg, po administered as single dose measured after 72 hrs; format: ADME, organism-based; in short: as §1
Rattus norvegicus [4] = assay: Biodistribution in pregnant Sprague-Dawley rat pituitary gland at 5 mg/kg, po administered as single dose measured after 0.5 hrs; format: ADME, organism-based
Harderian gland [5] = assay: Biodistribution in pregnant Sprague-Dawley rat harderian gland at 5 mg/kg, po administered as single dose measured after 48 hrs; format: ADME, organism-based
In short: (§2)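 Fasted pregnant SD rats (n=6, 270-319 g) each received one oral gavage dose of [14C]apixaban, 5 mg/kg (100 μCi/kg), in 0.5% Tween 80/Labrafil. One rat was killed at each of 0.5, 1, 4, 8, 24 and 48 h. Carcasses were frozen in hexane/dry ice, cut into 40 µm sagittal sections, exposed to phosphor plates and quantified against [14C]glucose standards as µg eq/g. LLOQ was 0.037 µg eq/g.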

Pancreas [6] = assay: Biodistribution in female Sprague-Dawley rat pancreas at 5 mg/kg, po administered as single dose measured after 4 hrs; format: ADME, organism-based
In short: (§3)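 [¹⁴C]Apixaban given by oral gavage at 5 mg/kg (100 μCi/kg) in 0.5% Tween 80 in Labrafil (1.0 mg/mL dosing solution) to rats fasted overnight through 4 h post-dose. One rat per time point; carcass frozen in hexane/dry ice. Quantitative whole-body autoradiography used 40 µm sagittal sections and a phosphor imaging plate calibrated with [¹⁴C]glucose standards (0.001–6.5 μCi/g). Read-out in µg eq apixaban/g; LLOQ 0.037 μg eq/g.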

Rattus norvegicus [7] = assay: Biodistribution in pregnant Sprague-Dawley rat brown fat at 5 mg/kg, po administered as single dose measured after 48 hrs; format: ADME, organism-based, Brown adipose tissue; in short: as §2
Rattus norvegicus [8] = assay: Biodistribution in fetal kidney of pregnant Sprague-Dawley rat at 5 mg/kg, po administered as single dose measured after 4 hrs; format: ADME, organism-based
In short: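 Pregnant rats, 270-319 g and fasted overnight, received [14C]apixaban by oral gavage at 100 μCi/kg in 0.5% Tween 80/Labrafil. One dam per time point was euthanized and frozen in hexane/dry ice. Fetal tissue radioactivity was measured by QWBA on 40 µm sagittal sections calibrated with [14C]glucose standards. Values are in µg eq/g, with LLOQ 0.037 μg eq/g.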

Thymus = assay: Biodistribution in pregnant Sprague-Dawley rat thymus at 5 mg/kg, po administered as single dose measured after 0.5 hrs; format: ADME, organism-based
Rattus norvegicus [9] = assay: Biodistribution in male Sprague-Dawley rat salivary gland at 5 mg/kg, po administered as single dose measured after 4 hrs; format: ADME, organism-based
Harderian gland [10] = assay: Biodistribution in pregnant Sprague-Dawley rat harderian gland at 5 mg/kg, po administered as single dose measured after 4 hrs; format: ADME, organism-based
Rattus norvegicus [11] = assay: Biodistribution in female Sprague-Dawley rat bone marrow at 5 mg/kg, po administered as single dose measured after 0.5 hrs; format: ADME, organism-based
In short: (§4)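 [14C]apixaban (20 μCi/mL in dosing solution) in 0.5% Tween 80 in Labrafil given by oral gavage to fasted female rats, 206-213 g, at 100 μCi/kg. One rat per time point was euthanized and snap-frozen. Sagittal 40 µm whole-body sections were read by QWBA phosphor imaging against [14C]glucose standards. Results are in µg eq apixaban/g, with LLOQ 0.037 μg eq/g.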

Muscle tissue = assay: Biodistribution in female Sprague-Dawley rat muscle at 5 mg/kg, po administered as single dose measured after 8 hrs; format: ADME, organism-based; in short: as §3
Rattus norvegicus [12] = assay: Biodistribution in pregnant Sprague-Dawley rat amnion at 5 mg/kg, po administered as single dose measured after 4 hrs; format: ADME, organism-based
Spleen = assay: Biodistribution in male Sprague-Dawley rat spleen at 5 mg/kg, po administered as single dose measured after 1 hr; format: ADME, organism-based
In short: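 [14C]apixaban (1.0 mg/mL, 20 μCi/mL) in 0.5% Tween 80 in Labrafil, given by oral gavage at 100 μCi/kg to male rats (225-252 g) fasted overnight through 4 h post-dose. One rat per time point. Carcasses frozen in hexane/dry ice and cut into 40 µm sagittal sections. QWBA read on phosphor plates against [14C]glucose standards, reported as µg eq/g. LLOQ 0.037 µg eq/g.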

Pancreas [13] = assay: Biodistribution in pregnant Sprague-Dawley rat pancreas at 5 mg/kg, po administered as single dose measured after 48 hrs; format: ADME, organism-based
In short: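 Pregnant SD rats (270-319 g) were fasted overnight and given one oral gavage of 5 mg/kg (100 μCi/kg) in 0.5% Tween 80 in Labrafil. One rat was euthanized per time point (0.5, 1, 4, 8, 24, 48 h) and the carcass frozen. 40 µm sagittal sections were phosphor-imaged against [14C]glucose standards and results reported as µg eq/g; LLOQ 0.037 µg eq/g.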

Rattus norvegicus [14] = assay: Biodistribution in female Sprague-Dawley rat bone marrow at 5 mg/kg, po administered as single dose measured after 4 hrs; format: ADME, organism-based; in short: as §4
Pancreas [15] = assay: Biodistribution in female Sprague-Dawley rat pancreas at 5 mg/kg, po administered as single dose measured after 0.5 hrs; format: ADME, organism-based; in short: as §3
Rattus norvegicus [16] = assay: Biodistribution in male Sprague-Dawley rat pituitary gland at 5 mg/kg, po administered as single dose measured after 0.5 hrs; format: ADME, organism-based
Rattus norvegicus [17] = assay: Biodistribution in fetal brain of pregnant Sprague-Dawley rat at 5 mg/kg, po administered as single dose measured after 24 hrs; format: ADME, organism-based; in short: as §1
Adrenal gland = assay: Biodistribution in female Sprague-Dawley rat adrenal gland at 5 mg/kg, po administered as single dose measured after 72 hrs; format: ADME, organism-based; in short: as §1
Rattus norvegicus [18] = assay: Biodistribution in male Sprague-Dawley rat pituitary gland at 5 mg/kg, po administered as single dose measured after 4 hrs; format: ADME, organism-based
Blood = assay: Biodistribution in pregnant Sprague-Dawley rat blood at 5 mg/kg, po administered as single dose measured after 48 hrs; format: ADME, organism-based; in short: as §2
Lung = assay: Biodistribution in female Sprague-Dawley rat lung at 5 mg/kg, po administered as single dose measured after 72 hrs; format: ADME, organism-based; in short: as §1
Rattus norvegicus [19] = assay: Biodistribution in fetal liver of pregnant Sprague-Dawley rat at 5 mg/kg, po administered as single dose measured after 48 hrs; format: ADME, organism-based; in short: as §2
Heart = assay: Biodistribution in pregnant Sprague-Dawley rat heart at 5 mg/kg, po administered as single dose measured after 4 hrs; format: ADME, organism-based

Compound: COc1ccc(-n2nc(C(N)=O)c3c2C(=O)N(c2ccc(N4CCCC[14C]4=O)cc2)CC3)cc1
- Radiolabel recovery (Rattus norvegicus [1]): Not detected assumed BLQ
- Radiolabel recovery (Rattus norvegicus [2]): 0.53 ugequiv/g
- Radiolabel recovery (Rattus norvegicus [3]): Not detected assumed BLQ
- Radiolabel recovery (Rattus norvegicus [4]): 0.72 ugequiv/g
- Radiolabel recovery (Harderian gland [5]): Not detected assumed BLQ
- Radiolabel recovery (Pancreas [6]): 0.55 ugequiv/g
- Radiolabel recovery (Rattus norvegicus [7]): Not detected assumed BLQ
- Radiolabel recovery (Rattus norvegicus [8]): 0.46 ugequiv/g
- Radiolabel recovery (Thymus): 0.38 ugequiv/g
- Radiolabel recovery (Rattus norvegicus [9]): 0.54 ugequiv/g
- Radiolabel recovery (Harderian gland [10]): 1.1 ugequiv/g
- Radiolabel recovery (Rattus norvegicus [11]): 0.29 ugequiv/g
- Radiolabel recovery (Muscle tissue): 0.08 ugequiv/g
- Radiolabel recovery (Rattus norvegicus [12]): 11.24 ugequiv/g
- Radiolabel recovery (Spleen): 0.32 ugequiv/g
- Radiolabel recovery (Pancreas [13]): Not detected assumed BLQ
- Radiolabel recovery (Rattus norvegicus [14]): 0.26 ugequiv/g
- Radiolabel recovery (Pancreas [15]): 0.43 ugequiv/g
- Radiolabel recovery (Rattus norvegicus [16]): 0.26 ugequiv/g
- Radiolabel recovery (Rattus norvegicus [17]): Not detected assumed BLQ
- Radiolabel recovery (Adrenal gland): Not detected assumed BLQ
- Radiolabel recovery (Rattus norvegicus [18]): 0.37 ugequiv/g
- Radiolabel recovery (Blood): Not detected assumed BLQ
- Radiolabel recovery (Lung): Not sampled as not visualised in autoradiograph
- Radiolabel recovery (Rattus norvegicus [19]): Not sampled as not visualised in autoradiograph
- Radiolabel recovery (Heart): 0.83 ugequiv/g
